Reference: ChEMBL document CHEMBL1125775 (J Med Chem, 1991)

Assays:
[1] = molecular target: T1, Adrenergic receptor alpha-1 (Rattus norvegicus, UniProt P15823+P23944+P43140); test: Binding affinity against alpha-1 adrenergic receptor; type: protein assay
T1 sequence (P15823 whole entry): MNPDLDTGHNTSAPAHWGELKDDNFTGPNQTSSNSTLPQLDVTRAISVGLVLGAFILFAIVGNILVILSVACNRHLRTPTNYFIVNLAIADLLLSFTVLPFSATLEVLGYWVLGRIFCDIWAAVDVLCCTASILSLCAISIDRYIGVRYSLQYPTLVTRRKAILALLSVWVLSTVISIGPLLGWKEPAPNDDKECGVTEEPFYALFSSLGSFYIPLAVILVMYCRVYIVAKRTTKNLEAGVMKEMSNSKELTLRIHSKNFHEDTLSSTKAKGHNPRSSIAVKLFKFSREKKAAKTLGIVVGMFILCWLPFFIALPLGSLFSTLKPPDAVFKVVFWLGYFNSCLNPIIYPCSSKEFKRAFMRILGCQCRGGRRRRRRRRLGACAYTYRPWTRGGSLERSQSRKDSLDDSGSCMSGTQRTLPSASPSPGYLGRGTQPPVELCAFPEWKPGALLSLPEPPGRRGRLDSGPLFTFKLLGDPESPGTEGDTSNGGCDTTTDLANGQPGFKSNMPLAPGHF
T1 sequence (P23944 whole entry): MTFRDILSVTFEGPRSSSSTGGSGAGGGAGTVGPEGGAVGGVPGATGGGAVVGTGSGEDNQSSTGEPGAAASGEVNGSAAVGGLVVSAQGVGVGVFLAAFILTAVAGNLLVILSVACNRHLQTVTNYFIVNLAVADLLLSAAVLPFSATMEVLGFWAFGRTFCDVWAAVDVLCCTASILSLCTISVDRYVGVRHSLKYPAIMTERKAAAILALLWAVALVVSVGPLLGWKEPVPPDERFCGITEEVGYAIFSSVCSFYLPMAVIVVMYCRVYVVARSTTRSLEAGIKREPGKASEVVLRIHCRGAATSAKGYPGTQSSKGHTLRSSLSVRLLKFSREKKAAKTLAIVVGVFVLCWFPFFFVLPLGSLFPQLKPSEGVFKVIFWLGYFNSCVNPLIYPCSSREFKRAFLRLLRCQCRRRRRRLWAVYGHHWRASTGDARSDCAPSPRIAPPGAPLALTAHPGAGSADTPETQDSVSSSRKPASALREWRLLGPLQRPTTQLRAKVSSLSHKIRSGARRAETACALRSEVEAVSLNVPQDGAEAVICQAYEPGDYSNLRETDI
T1 sequence (P43140 whole entry): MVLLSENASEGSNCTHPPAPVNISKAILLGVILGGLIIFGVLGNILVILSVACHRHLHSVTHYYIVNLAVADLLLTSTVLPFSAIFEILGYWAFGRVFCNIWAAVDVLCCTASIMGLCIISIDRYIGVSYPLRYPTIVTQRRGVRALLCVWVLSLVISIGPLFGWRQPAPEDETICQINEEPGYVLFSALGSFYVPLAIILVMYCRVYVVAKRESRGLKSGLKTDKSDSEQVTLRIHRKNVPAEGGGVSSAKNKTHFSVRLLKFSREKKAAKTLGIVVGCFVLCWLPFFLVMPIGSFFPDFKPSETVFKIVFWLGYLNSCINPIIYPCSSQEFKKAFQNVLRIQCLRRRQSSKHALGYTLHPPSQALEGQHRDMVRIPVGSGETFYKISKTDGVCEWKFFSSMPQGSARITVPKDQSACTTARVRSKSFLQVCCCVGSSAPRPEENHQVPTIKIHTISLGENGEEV
Outline: (§1)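 Radioligand binding at α1 adrenergic receptors using [3H]prazosin in a standard binding assay.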

[2] = molecular target: Glutamate NMDA receptor; test: N-methyl-D-aspartate glutamate receptor antagonistic activity in cell culture(CC)model; type: functional
Outline: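 Functional NMDA antagonism in rat hippocampal cell cultures. Read-out is protection of the cultured neurons against toxicity from extracellularly applied glutamate (the glutamate-induced hippocampal neurodegeneration model).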

[3] = test system: Alpha-1 adrenergic receptor versus NMDA receptor; test: (§2) Therapeutic index is the ratio of IC50 value for Alpha-1 adrenergic receptor to that for NMDA.; conditions: read-out: TI
Outline: (§3)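 Selectivity index calculated as α1 adrenergic potency ([3H]prazosin binding) divided by activity in the rat hippocampal culture glutamate-neurotoxicity model.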

[4] = molecular target: T1, Adrenergic receptor alpha-1; test: Compound was tested for the binding affinity against Alpha-1 adrenergic receptor; type: protein assay; outline: as §1
[5] = as §2; outline: as §3
[6] = molecular target: 5-hydroxytryptamine receptor 2A (Bos taurus, UniProt Q75Z89); test: Compound was tested for the binding affinity against 5-hydroxytryptamine 2 receptor by using [3H]ketanserin as radioligand
5-hydroxytryptamine receptor 2A, sequence (Q75Z89 whole entry): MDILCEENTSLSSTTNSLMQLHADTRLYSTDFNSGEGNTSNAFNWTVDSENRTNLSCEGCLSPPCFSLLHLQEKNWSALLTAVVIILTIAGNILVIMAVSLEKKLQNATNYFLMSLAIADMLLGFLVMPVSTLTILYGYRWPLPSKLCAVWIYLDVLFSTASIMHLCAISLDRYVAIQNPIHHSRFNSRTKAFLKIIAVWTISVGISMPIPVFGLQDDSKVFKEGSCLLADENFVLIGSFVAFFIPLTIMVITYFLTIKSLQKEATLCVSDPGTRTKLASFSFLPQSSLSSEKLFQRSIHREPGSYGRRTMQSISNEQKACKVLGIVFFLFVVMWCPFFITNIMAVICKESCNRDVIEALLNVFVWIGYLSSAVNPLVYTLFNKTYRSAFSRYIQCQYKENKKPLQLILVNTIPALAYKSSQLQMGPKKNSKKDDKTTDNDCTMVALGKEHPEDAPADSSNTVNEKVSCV

[7] = molecular target: T2, 5-hydroxytryptamine receptor 1A (Mus musculus, UniProt Q64264); test: Compound was tested for the binding affinity against 5-hydroxytryptamine 1A receptor by using [3H]DPAT as radioligand
T2 sequence (Q64264 whole entry): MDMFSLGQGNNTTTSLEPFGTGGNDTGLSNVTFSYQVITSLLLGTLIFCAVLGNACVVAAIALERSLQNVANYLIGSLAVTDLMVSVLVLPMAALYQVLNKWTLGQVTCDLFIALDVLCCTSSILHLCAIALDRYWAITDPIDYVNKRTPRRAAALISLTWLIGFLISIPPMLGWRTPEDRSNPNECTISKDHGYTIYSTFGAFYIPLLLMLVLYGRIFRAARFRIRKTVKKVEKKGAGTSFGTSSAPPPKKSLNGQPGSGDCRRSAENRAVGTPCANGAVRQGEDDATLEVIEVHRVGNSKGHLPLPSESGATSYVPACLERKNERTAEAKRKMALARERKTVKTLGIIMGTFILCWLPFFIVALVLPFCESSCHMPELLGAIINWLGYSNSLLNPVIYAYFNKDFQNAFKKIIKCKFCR

[8] = molecular target: Muscarinic acetylcholine receptor M3 (Rattus norvegicus, UniProt P08483); test: Compound was tested for the binding affinity against muscarinic acetylcholine receptorby using [3H]QNB as radioligand
Muscarinic acetylcholine receptor M3, sequence (P08483 whole entry): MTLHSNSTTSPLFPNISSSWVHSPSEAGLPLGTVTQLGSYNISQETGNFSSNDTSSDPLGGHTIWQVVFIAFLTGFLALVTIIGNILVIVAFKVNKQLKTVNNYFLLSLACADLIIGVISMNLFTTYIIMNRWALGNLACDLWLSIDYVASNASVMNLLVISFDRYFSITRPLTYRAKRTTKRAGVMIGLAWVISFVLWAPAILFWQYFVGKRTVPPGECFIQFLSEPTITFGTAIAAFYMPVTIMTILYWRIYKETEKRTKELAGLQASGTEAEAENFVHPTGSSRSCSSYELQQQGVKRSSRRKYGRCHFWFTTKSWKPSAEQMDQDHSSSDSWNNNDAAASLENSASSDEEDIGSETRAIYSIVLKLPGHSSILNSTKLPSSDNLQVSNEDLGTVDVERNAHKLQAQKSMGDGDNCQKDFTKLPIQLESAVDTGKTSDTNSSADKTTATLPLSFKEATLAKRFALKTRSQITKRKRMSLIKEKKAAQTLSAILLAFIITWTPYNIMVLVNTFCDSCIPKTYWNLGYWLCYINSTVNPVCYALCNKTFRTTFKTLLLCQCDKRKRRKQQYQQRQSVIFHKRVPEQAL

[9] = molecular target: D(2) dopamine receptor (Homo sapiens, UniProt P14416); test: Compound was tested for the binding affinity against dopamine receptor D2 by using [3H]spiperone as radioligand
D(2) dopamine receptor, sequence (P14416 whole entry): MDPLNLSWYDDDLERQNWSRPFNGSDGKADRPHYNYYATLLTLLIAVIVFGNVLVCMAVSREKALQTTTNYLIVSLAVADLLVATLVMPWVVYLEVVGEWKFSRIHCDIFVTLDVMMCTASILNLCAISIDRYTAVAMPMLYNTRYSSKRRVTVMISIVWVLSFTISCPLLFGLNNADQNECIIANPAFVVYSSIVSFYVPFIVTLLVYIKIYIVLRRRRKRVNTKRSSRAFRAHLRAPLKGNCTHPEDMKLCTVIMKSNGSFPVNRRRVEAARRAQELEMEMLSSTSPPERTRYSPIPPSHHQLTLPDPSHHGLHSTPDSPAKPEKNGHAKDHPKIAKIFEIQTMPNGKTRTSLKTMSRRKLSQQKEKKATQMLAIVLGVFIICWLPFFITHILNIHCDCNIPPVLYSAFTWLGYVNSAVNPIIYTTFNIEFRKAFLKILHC

[10] = molecular target: Histamine H1 receptor (Homo sapiens, UniProt P35367); test: Compound was tested for the binding affinity against histamine H1 receptor by using [3H]mepyramine as radioligand
Histamine H1 receptor, sequence (P35367 whole entry): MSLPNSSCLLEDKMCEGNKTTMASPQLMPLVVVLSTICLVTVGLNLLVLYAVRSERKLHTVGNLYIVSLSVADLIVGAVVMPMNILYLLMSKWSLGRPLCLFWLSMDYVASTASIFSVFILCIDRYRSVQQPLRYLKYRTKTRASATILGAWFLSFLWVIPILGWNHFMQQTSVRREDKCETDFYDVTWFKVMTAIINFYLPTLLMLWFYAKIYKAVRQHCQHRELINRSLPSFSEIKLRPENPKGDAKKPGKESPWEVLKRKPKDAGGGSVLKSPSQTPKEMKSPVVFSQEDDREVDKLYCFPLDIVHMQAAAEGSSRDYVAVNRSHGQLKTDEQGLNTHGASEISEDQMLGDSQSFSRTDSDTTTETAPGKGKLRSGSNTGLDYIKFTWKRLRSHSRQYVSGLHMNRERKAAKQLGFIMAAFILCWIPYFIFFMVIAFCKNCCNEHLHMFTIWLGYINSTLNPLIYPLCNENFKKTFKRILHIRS

[11] = molecular target: Mu-type opioid receptor (Homo sapiens, UniProt P35372); test: Compound was tested for the binding affinity against opioid receptor mu by using [3H]naloxone as radioligand
Mu-type opioid receptor, sequence (P35372 whole entry): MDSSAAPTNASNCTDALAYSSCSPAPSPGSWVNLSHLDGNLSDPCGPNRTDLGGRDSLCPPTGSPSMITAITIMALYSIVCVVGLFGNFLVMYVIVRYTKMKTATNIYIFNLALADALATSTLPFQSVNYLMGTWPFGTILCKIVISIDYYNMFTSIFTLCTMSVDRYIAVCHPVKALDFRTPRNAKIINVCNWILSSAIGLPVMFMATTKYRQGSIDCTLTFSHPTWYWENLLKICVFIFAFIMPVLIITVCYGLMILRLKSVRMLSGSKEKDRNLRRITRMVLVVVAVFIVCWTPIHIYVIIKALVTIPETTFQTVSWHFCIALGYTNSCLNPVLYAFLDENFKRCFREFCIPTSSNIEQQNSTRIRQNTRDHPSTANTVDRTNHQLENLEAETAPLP

[12] = molecular target: D(1A) dopamine receptor (Mus musculus, UniProt Q61616); test: Compound was tested for the binding affinity against dopamine receptor D1 by using [3H]-SCH- 23390 as radioligand
D(1A) dopamine receptor, sequence (Q61616 whole entry): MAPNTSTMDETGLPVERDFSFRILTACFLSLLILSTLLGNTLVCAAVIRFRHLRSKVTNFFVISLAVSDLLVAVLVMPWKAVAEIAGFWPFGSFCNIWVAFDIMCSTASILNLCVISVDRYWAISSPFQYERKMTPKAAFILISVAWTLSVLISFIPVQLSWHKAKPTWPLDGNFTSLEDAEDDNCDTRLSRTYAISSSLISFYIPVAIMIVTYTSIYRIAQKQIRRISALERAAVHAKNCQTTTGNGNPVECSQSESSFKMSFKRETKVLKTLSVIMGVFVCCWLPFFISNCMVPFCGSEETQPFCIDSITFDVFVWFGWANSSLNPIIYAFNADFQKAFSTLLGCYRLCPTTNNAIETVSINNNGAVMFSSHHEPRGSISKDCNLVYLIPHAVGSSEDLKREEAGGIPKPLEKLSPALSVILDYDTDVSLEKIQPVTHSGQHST

| Structure (SMILES) | IC50 [1] | IC50 [2] | selectivity ratio [3] | also measured |
| --- | --- | --- | --- | --- |
| CCCC1CCN([C@@H](C)[C@@H](O)c2ccc(O)cc2)CC1 | 2867 nM | 6.3 µM | 0.61 | – |
| CC(Cc1ccc(O)cc1)N1CCC(Cc2ccccc2)CC1 (stereo not given) | 130 nM | 0.153 µM | 0.85 | – |
| c1ccc(CCN2CCC(Cc3ccccc3)CC2)cc1 | 347 nM | 0.29 µM | 1.19 | – |
| C[C@@H]([C@@H](O)c1ccc(O)cc1)N1CCN(Cc2ccccc2)CC1 | – | 10 µM | – | IC50 [4]: 4633 nM |
| C[C@@H]([C@H](O)c1ccc(O)cc1)N1CCCCC1 | > 10000 nM | > 10 µM | – | – |
| C[C@@H]([C@@H](O)c1ccccc1)N1CCC(Cc2ccccc2)CC1 | 3400 nM | 3.7 µM | 0.92 | – |
| C[C@@H]([C@@H](O)c1ccc(O)cc1)N1CCCCC1 | > 10000 nM | > 10 µM | – | – |
| C[C@@H]([C@@H](O)c1ccc(O)cc1)N1CCC(Cc2ccccc2)CC1 (stereo in doubt; 2) [(S)-IFENPRODIL] | – | – | – | IC50 [4]: 843 nM |
| C[C@@H]([C@H](O)c1ccc(O)cc1)N1CCC(Cc2ccccc2)CC1 [(R,S)-IFENPRODIL] | 135 nM | – | – | – |
| CC(C(O)c1ccc(O)cc1)N1CCC(Cc2ccccc2)CC1 (stereo not given) [IFENPRODIL] | – | – | – | IC50 [6]: 610 nM; IC50 [7]: 238 nM; IC50 [4]: 100 nM; IC50 [8]: > 1000 nM; IC50 [9]: > 1000 nM; IC50 [10]: 1000 nM; IC50 [11]: > 1000 nM; IC50 [12]: > 1000 nM |

Continued, in another order:

| IC50 [1] | IC50 [2] | Structure (SMILES) | selectivity ratio [3] | also measured |
| --- | --- | --- | --- | --- |
| > 10000 nM | > 10 µM | C[C@@H]([C@@H](O)c1ccc(O)cc1)N1CCN(C(=O)c2ccccc2)CC1 | – | – |
| 573 nM | – | C[C@@H]([C@H](O)c1ccccc1)N1CCC(Cc2ccccc2)CC1 | 0.28 | – |
| > 10000 nM | > 10 µM | CC(CO)N1CCC(Cc2ccccc2)CC1 (stereo not given) | – | – |
| 220 nM | – | C[C@@H]([C@H](O)c1ccc(F)cc1)N1CCC(Cc2ccccc2)CC1 | 0.94 | – |
| 2133 nM | 5 µM | OC(CN1CCC(Cc2ccccc2)CC1)c1ccccc1 (stereo not given) | 0.43 | – |
| 2566 nM | 0.1 µM | C[C@@H]([C@@H](O)c1ccc(F)cc1)N1CCC(Cc2ccccc2)CC1 | 25.6 | – |
| 2306 nM | – | C[C@@H]([C@@H](O)c1ccc(O)cc1)N1CCC(Cc2ccccc2)CC1 (stereo in doubt; 18) [(S)-IFENPRODIL] | – | TI [5]: 48 |
| 629 nM | – | C[C@@H]([C@@H](O)c1ccc(O)cc1)N1CCC(Cc2ccccc2)CC1 (stereo in doubt; 19) [(S)-IFENPRODIL] | – | – |
